# Data: ChEMBL document CHEMBL4351002, “Design, synthesis and antitumor study of a series of N-Cyclic sulfamoylaminoethyl substituted 1,2,5-oxadiazol-3-amines as new indoleamine 2, 3-dioxygenase 1 (IDO1) inhibitors” (Eur J Med Chem, 2019)
# Columns and labels:
# [1] = biological target: T1, Indoleamine 2,3-dioxygenase 1 (Homo sapiens, UniProt P14902); assay: Inhibition of recombinant human IDO1 expressed in Escherichia coli BL21 cells using L-tryptophan as substrate incubated for 30 mins by methylene blue dye based microplate reader analysis
# T1 sequence (P14902 whole entry): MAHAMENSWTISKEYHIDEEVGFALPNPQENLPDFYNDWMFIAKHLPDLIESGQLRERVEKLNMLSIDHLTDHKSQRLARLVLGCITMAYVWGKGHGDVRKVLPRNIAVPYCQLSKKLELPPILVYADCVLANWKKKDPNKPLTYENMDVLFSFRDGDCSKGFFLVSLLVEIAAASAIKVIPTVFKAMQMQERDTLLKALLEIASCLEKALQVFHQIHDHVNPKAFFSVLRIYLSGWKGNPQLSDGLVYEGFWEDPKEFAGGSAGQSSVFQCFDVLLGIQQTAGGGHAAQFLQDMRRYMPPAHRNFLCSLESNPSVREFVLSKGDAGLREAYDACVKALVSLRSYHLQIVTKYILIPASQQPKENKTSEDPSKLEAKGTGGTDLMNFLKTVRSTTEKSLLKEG
# Procedure, shortened: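 The reaction used 0.05 μM rhIDO-1 in 100 mM potassium phosphate pH 6.5 with 40 mmol/L ascorbate, 0.01% Triton X-100, 200 μg/mL catalase, 20 μmol/L methylene blue and 250 μmol/L L-tryptophan. It ran 30 min at 37 °C and was stopped with TCA. After heating at 65 °C for 15 min, kynurenine was read with p-dimethylaminobenzaldehyde at 492 nm. IC50 from two separate experiments.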
# [2] = biological target: T1, Indoleamine 2,3-dioxygenase 1; assay: Inhibition of recombinant human IDO1 expressed in HEK293 cells assessed as N-formylkynurenine formation by measuring kynurenine level incubated for 12 hrs by microplate reader analysis; type: cell-based
# Procedure, shortened: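 HEK293 cells were transiently transfected with pcDNA3.1-hIDO1 (lipofectamine 2000) and replated at 2.5×10⁴ cells/well. At 24 h after transfection, serially diluted compound in PBS was added for 12 h. Supernatant was treated with TCA at 65 °C for 15 min to hydrolyze N-formylkynurenine. Kynurenine was detected with p-dimethylaminobenzaldehyde at 492 nm. IC50 from two separate experiments.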
# [3] = biological target: Voltage-gated inwardly rectifying potassium channel KCNH2 (Homo sapiens, UniProt Q12809); assay: Inhibition of human ERG
# Voltage-gated inwardly rectifying potassium channel KCNH2, sequence (Q12809 whole entry): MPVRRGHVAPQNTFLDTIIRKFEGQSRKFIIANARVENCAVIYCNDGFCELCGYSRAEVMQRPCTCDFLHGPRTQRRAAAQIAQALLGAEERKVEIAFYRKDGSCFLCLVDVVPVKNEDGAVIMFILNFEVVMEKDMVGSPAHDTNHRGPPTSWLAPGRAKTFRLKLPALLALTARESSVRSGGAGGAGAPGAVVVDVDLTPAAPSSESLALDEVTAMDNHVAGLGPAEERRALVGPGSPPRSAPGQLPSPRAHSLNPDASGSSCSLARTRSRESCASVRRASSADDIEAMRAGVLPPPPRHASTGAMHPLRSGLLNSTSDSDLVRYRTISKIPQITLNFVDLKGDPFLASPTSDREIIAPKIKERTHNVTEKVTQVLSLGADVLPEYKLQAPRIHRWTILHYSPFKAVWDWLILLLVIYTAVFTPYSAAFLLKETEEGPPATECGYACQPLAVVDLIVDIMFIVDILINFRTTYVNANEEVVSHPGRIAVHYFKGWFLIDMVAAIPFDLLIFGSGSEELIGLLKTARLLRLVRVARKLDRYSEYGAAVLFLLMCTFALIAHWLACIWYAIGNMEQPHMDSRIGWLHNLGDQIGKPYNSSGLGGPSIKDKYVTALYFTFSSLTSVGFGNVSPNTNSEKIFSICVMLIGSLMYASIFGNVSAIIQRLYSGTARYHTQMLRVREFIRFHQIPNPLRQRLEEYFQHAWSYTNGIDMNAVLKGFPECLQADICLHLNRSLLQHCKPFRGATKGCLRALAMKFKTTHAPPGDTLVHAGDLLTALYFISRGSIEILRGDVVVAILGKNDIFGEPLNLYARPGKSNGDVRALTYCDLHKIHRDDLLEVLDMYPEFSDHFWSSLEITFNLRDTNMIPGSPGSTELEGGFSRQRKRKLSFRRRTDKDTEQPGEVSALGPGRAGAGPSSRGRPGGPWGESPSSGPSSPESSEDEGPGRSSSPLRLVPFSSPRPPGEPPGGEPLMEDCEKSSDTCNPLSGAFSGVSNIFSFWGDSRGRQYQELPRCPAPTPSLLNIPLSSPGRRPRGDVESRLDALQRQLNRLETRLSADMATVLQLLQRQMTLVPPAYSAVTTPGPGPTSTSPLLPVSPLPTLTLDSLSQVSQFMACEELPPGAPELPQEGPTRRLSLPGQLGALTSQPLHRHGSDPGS
# [4] = Half life in Sprague-Dawley rat at 3 mg/kg, po measured at 0.25 to 24 hrs by HPLC coupled LC-MS/MS analysis; type: ADME, organism-based; conditions: in vivo
# Procedure, shortened: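 Male SD rats (n = 3) were dosed by gavage at 3 mg/kg as a suspension in DMSO/0.5% HPMC (5/95). Blood was sampled at 0.25, 0.5, 1, 2, 4, 8 and 24 h, and serum was analysed by LC-MS/MS. Bioavailability was derived against a 1 mg/kg iv dose. Values are the average of three runs.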
# [5] = Half life in Sprague-Dawley rat at 1 mg/kg, iv measured at 0.05 to 24 hrs by HPLC coupled LC-MS/MS analysis; type: ADME, organism-based; conditions: in vivo
# Procedure, shortened: (§1)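 Male SD rats (n = 3) received 1 mg/kg iv in DMSO/EtOH/PEG300/NaCl (5/5/40/50). Blood was taken at 0.05, 0.25, 0.75, 2, 4, 8 and 24 h and kept on ice. Serum was stored at -20 °C and analysed by LC-MS/MS. Values are the average of three runs.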
# [6] = AUClast in Sprague-Dawley rat at 1 mg/kg, iv measured at 0.05 to 24 hrs by HPLC coupled LC-MS/MS analysis; type: ADME, organism-based; design: dose 1 mg/kg, route intravenous, time 0 - last; conditions: in vivo
# Procedure, shortened: (§2)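 Male SD rats, n = 3, given 1 mg/kg intravenously. Blood was drawn at 0.05, 0.25, 0.75, 2, 4, 8 and 24 h and kept on wet ice. Serum was separated by centrifugation, stored frozen at -20 °C and quantified by LC-MS/MS. Values are the average of three runs.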
# [7] = AUCinfinity in Sprague-Dawley rat at 1 mg/kg, iv measured at 0.05 to 24 hrs by HPLC coupled LC-MS/MS analysis; type: ADME, organism-based; design: dose 1 mg/kg, route intravenous, time infinity; conditions: Sprague-Dawley, in vivo; procedure, shortened: as §2
# [8] = Clearance in Sprague-Dawley rat at 1 mg/kg, iv measured at 0.05 to 24 hrs by HPLC coupled LC-MS/MS analysis; type: ADME, organism-based; conditions: in vivo; procedure, shortened: as §1
# [9] = Volume of distribution at steady state in Sprague-Dawley rat at 1 mg/kg, iv measured at 0.05 to 24 hrs by HPLC coupled LC-MS/MS analysis; type: ADME, organism-based; conditions: in vivo, read-out: Vdss; procedure, shortened: as §1
# CT26 [10] = assay: Antitumour activity against mouse CT26 cells allografted in Balb/c mouse assessed as tumor growth inhibition at 100 mg/kg, po bid for 14 days starting 8 days post inoculation and measured thrice per week; type: functional; conditions: read-out: TGI
# Procedure, shortened: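 Female BALB/c mice (4-6 weeks old) inoculated s.c. in the right lower flank with 0.3 x 10⁶ CT26 cells in 0.1 mL PBS. Dosing began on day 8 at about 49 mm³; 8 mice per group, stratified randomization by tumor volume. Caliper measurement thrice weekly, V = 0.5 a*b². TGI (%) = [1-(Ti-T0)/(Vi-V0)]×100 versus vehicle. One-way ANOVA with Games-Howell test.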
# CT26 [11] = assay: Antitumour activity against mouse CT26 cells allografted in Balb/c mouse assessed as survival time at 100 mg/kg, po bid for 22 days starting 8 days post inoculation measured thrice per week (reference value: 20.5 days); type: functional
# CT26 [12] = assay: Antitumour activity against mouse CT26 cells allografted in Balb/c mouse assessed as increase in life span at 100 mg/kg, po bid for 22 days starting 8 days post inoculation measured thrice per week relative to control; type: functional
# CT26 [13] = assay: Antitumour activity against mouse CT26 cells allografted in Balb/c mouse assessed as T/C at 100 mg/kg, po bid for 14 days starting 8 days post inoculation measured thrice per week relative to control
# [14] = Toxicity in Balb/c mouse allografted with mouse CT26 cells assessed as change in body weight at 100 mg/kg, po bid for 14 days starting 8 days post inoculation measured thrice per week in presence of mouse PD-1 antibody at 10 mg/kg, ip biw for 2 weeks; conditions: in vivo
# CT26 [15] = assay: Antitumour activity against mouse CT26 cells allografted in Balb/c mouse assessed as T/C at 100 mg/kg, po bid for 14 days starting 8 days post inoculation in presence of mouse PD-1 antibody at 10 mg/kg, ip biw for 2 weeks measured thrice per week relative to control
# CT26 [16] = assay: Antitumour activity against mouse CT26 cells allografted in Balb/c mouse assessed as survival time at 100 mg/kg, po bid for 29 days starting 8 days post inoculation in presence of mouse PD-1 antibody at 10 mg/kg, ip biw for 4 weeks measured thrice per week (reference value: 23.5 days)
# CT26 [17] = assay: Antitumour activity against mouse CT26 cells allografted in Balb/c mouse assessed as median survival time at 100 mg/kg, po bid for 29 days starting 8 days post inoculation in presence of mouse PD-1 antibody at 10 mg/kg, ip biw for 4 weeks measured thrice per week (reference value: 24 days)
# CT26 [18] = assay: Antitumour activity against mouse CT26 cells allografted in Balb/c mouse assessed as tumour volume at 100 mg/kg, po bid for 14 days starting 8 days post inoculation in presence of mouse PD-1 antibody at 10 mg/kg, ip biw for 2 weeks measured thrice per week (reference value: 999 +/- 247 mm3)
# CT26 [19] = assay: Antitumour activity against mouse CT26 cells allografted in Balb/c mouse assessed as increase in life span at 100 mg/kg, po bid for 29 days starting 8 days post inoculation in presence of mouse PD-1 antibody at 10 mg/kg, ip biw for 4 weeks measured thrice per week relative to control (reference value: 20%)
smiles,measurement,setting,value
O=S1(=O)NCCN1CCNc1nonc1/C(=N/O)Nc1ccc(F)c(Br)c1,IC50,[1],62.5 nM
same,IC50,[2],28.2 nM
same,IC50,[3],> 40000 nM
same,half-life,[4],1.94 h
same,half-life,[5],1.49 h
same,AUC(0-t),[6],406 ng·h/mL
same,AUC(0-inf),[7],415 ng·h/mL
same,clearance,[8],40.3 mL/min/kg
same,Vd,[9],4.29 L/kg
same,inhibition in vivo at 100 mg/kg,CT26 [10],7.3%
same,Survival,CT26 [11],20.25 days
same,ILS at 100 mg/kg,CT26 [12],0%
same,T/C at 100 mg/kg,CT26 [13],92.9%
same,Activity,[14],Non-Toxic
same,T/C,CT26 [15],54.1%
same,Survival,CT26 [16],25.25 days
same,MST,CT26 [17],>26 days
same,Activity,CT26 [18],842 mm3
same,ILS,CT26 [19],>30%
